Starred links: 1 amine or outer side, 2 acyl side, 3 side chain; linkers in the order of their positions; H or OH if unused. Non-standard residues stand in square brackets, D forms with d. Residues, ends and D or L forms follow the SMILES beside them. *: point of attachment. X1 = NP(=O)(OCc1c(F)c(F)c(N*)c(F)c1F)N(CCCl)CCCl; X3 = NP(=O)(OCc1c(F)cc(N*)cc1F)N(CCCl)CCCl; X2 = NP(=O)(OCc1ccc(N*)c(F)c1)N(CCCl)CCCl; X5 = NP(=O)(OCc1ccc(N*)cc1F)N(CCCl)CCCl; X4 = NP(=O)(OCc1ccc(N*)cc1)N(CCCl)CCCl; Glutaryl = O=C(CCCC(=O)[*:2])[*:1]; Hyp = O=C(O)[C@@H]1C[C@@H](O)CN1; Chg = N[C@H](C(=O)O)C1CCCCC1 Bounds are passed on as bounds.

Data set [1] is described as follows: Half life in Tris buffer pH 8 at 100 uM by HPLC analysis. The format is ADME. The method in brief:
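Conjugate at 100 µM incubated at 37 °C in 50 mM Tris/HCl pH 8.0 with 10 mM CaCl2 and 0.1% Tween-20, without enzyme. Loss of conjugate followed over time by HPLC to give half-life.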

For another data set, the system named is LNCaP. Nature of the data set: Antiproliferative activity against human LNCAP cells expressing prostate specific antigen after 72 hrs by MTT assay. The format is functional, cell-based. The method in brief:
(§1)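 LNCaP (PSA-producing) and DU145 (non-PSA) cells grown in RPMI 1640 with 10% FBS; 7500 LNCaP or 500 DU145 cells/well, grown 48 h. Medium then switched to serum-free RPMI with 2% TCM, no phenol red. Conjugates 0.01–100 µM for 72 h; medium alone as negative control. MTT 4 h at 37 °C, read at 570 nm; IC50 interpolated from percent of control growth.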
A general note: Tetrazolium dyes change colour on reduction, which living cells bring about.

Data set [2] has as its target T1, Prostate-specific antigen (Homo sapiens, UniProt P07288).
T1 sequence (P07288 whole entry): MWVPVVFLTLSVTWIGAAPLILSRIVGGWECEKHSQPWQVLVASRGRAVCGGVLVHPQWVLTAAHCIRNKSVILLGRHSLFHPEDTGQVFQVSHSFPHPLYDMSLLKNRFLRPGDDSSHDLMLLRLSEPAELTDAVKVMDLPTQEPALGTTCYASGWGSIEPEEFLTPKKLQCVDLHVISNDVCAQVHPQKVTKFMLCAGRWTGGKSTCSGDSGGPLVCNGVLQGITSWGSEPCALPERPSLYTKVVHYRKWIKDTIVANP
The data set can be described thus: Prodrug activation assessed as prostate specific antigen (unknown origin)-mediated drug metabolism in Tris/HCl buffer pH 8 at 100 uM measured as half life by HPLC analysis. In kind it is ADME. To be noted: pH 8, 100 µM. The method in brief: (§2)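 Purified PSA with substrate at 1:100 enzyme/substrate molar ratio, 37 °C, Tris/HCl pH 8.0 with 10 mM CaCl2 and 0.1% Tween-20. Substrate stocks 10 mM in DMSO. Aliquots taken at intervals, quenched with 20% acetonitrile, frozen, then analysed by HPLC for substrate loss. Cleavage site after Gln confirmed by LC/MS.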

Data set [3] in a line: Antiproliferative activity against human DU145 cells after 72 hrs by MTT assay. The format is functional, cell-based. To be noted: DU-145, 72 h. The method in brief: as §1
In data set [4] the target is T1, Prostate-specific antigen. Nature of the data set: Prodrug activation assessed as prostate specific antigen (unknown origin)-mediated drug metabolism in Tris/HCl buffer pH 8 at 0.16 mM by HPLC analysis. To be noted: pH 8, 160 µM, TDE = time-dependent effect. In kind it is ADME. The method in brief:
as §2

The target of data set [5] is T1, Prostate-specific antigen. The data set can be described thus: Prodrug activation assessed as prostate specific antigen (unknown origin)-mediated drug metabolism in Tris/HCl buffer at pH 8 measured after 2 hrs by HPLC analysis. To be noted: pH 8, 2 h. In kind it is ADME. An outline of the steps: as §2

With `C[C@H](NC(=O)[C@@H]1C[C@@H](O)CN1C(=O)CCCC(=O)O)C(=O)N[C@@H](CO)C(=O)N[C@H](C(=O)N[C@@H](CCC(N)=O)C(=O)Nc1c(F)c(F)c(COP(N)(=O)N(CCCl)CCCl)c(F)c1F)C1CCCCC1` (some centres undefined) (Glutaryl-[Hyp]AS[Chg]Q-X1), in data set [1], the half-life (commonly the time needed for the level to fall by half in the phase considered) at 100 µM was 178 h. In addition, the IC50 (in the data set with LNCaP; in data set [3]) was > 100 µM in each case. In addition, the t1/2 in data set [2] stood at 1.1 h. For the same molecule, the Drug metabolism entry in data set [4] is given as “tde”.

For the molecule `C[C@H](NC(=O)[C@@H]1C[C@@H](O)CN1C(=O)CCCC(=O)O)C(=O)N[C@@H](CO)C(=O)N[C@H](C(=O)N[C@@H](CCC(N)=O)C(=O)Nc1ccc(COP(N)(=O)N(CCCl)CCCl)cc1F)C1CCCCC1` (some centres undefined) (Glutaryl-[Hyp]AS[Chg]Q-X2), in data set [1], the half-life at 100 µM was 465 h. The IC50 (in general, the midpoint of a concentration-inhibition curve) in the data set with LNCaP is 29 µM; in data set [3], > 100 µM. Further, in data set [2], the t1/2 was 0.65 h. In addition, in data set [4], the Drug metabolism entry is on record as “tde”.

Take `C[C@H](NC(=O)[C@@H]1C[C@@H](O)CN1C(=O)CCCC(=O)O)C(=O)N[C@@H](CO)C(=O)N[C@H](C(=O)N[C@@H](CCC(N)=O)C(=O)Nc1ccc(COP(N)(=O)N(CCCl)CCCl)cc1)C1CCCCC1` (some centres undefined) (Glutaryl-[Hyp]AS[Chg]Q-X4): the half-life at 100 µM in data set [1] was 46 h. The IC50 with LNCaP is 11 µM; in data set [3], 35 µM. Besides, the t1/2 in data set [2] is 2.1 h. Also, in data set [4], the Drug metabolism entry was “tde”.

Take `C[C@H](NC(=O)[C@@H]1C[C@@H](O)CN1C(=O)CCCC(=O)O)C(=O)N[C@@H](CO)C(=O)N[C@H](C(=O)N[C@@H](CCC(N)=O)C(=O)Nc1cc(F)c(COP(N)(=O)N(CCCl)CCCl)c(F)c1)C1CCCCC1` (some centres undefined) (Glutaryl-[Hyp]AS[Chg]Q-X3): in data set [1], the half-life at 100 µM is 131 h. For the same molecule, the IC50 was 20 µM in the data set on LNCaP and > 100 µM in data set [3]. The t1/2 in data set [2] came out at 1.7 h. In data set [4], the Drug metabolism result is recorded as “tde”.

Turning to `C[C@H](NC(=O)[C@@H]1C[C@@H](O)CN1C(=O)CCCC(=O)O)C(=O)N[C@@H](CO)C(=O)N[C@H](C(=O)N[C@@H](CCC(N)=O)C(=O)Nc1ccc(COP(N)(=O)N(CCCl)CCCl)c(F)c1)C1CCCCC1` (some centres undefined) (Glutaryl-[Hyp]AS[Chg]Q-X5), the half-life at 100 µM in data set [1] is 105 h. In addition, the IC50 with LNCaP is 5.3 µM; in data set [3], > 100 µM. Moreover, in data set [2], the t1/2 worked out at 0.93 h. Moreover, the Drug metabolism result in data set [4] is on record as “tde”.

With `COc1cccc2c1C(=O)c1c(O)c3c(c(O)c1C2=O)C[C@](O)(C(=O)CO)C[C@H]3O[C@@H]1C[C@@H](NC(=O)[C@@H](CC(C)C)NC(=O)[C@@H](CO)NC(=O)[C@@H](CCC(N)=O)NC(=O)[C@H](NC(=O)[C@@H](CO)NC(=O)[C@@H](C)NC(=O)[C@@H]2C[C@@H](O)CN2C(=O)CCCC(=O)O)C2CCCCC2)[C@@H](O)[C@@H](C)O1` (stereo in doubt), the concentration for half-maximal inhibition (IC50) in the data set on LNCaP was 1.1 µM; in data set [3], > 100 µM. The Drug metabolism result in data set [5] is “metabolite_detected”. For the same molecule, in data set [2], the t1/2 is 0.6 h.

The values are drawn from ChEMBL document CHEMBL3797115, “Design and synthesis of peptide conjugates of phosphoramide mustard as prodrugs activated by prostate-specific antigen” (Bioorg Med Chem, 2016).
